# From ChEMBL document CHEMBL4330163, “Veluflavanones A-P, Cytotoxic Geranylated Flavanones from Dalbergia velutina Stems” (J Nat Prod, 2019)
# Columns and labels:
# Assay type in all cases: functional, cell-based
# HT-29 = experiment: Cytotoxicity against human HT-29 cells by MTT assay
# How it was run: (§1)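 Modified MTT colorimetric assay on five human cancer lines (KB epidermoid, HeLa S3 cervical, MCF-7 breast, Hep G2 hepatocellular, HT-29 colon adenocarcinoma). Doxorubicin was run as positive control.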
# MCF7 = experiment: Cytotoxicity against human MCF7 cells by MTT assay; how it was run: as §1
# HeLa S3 = experiment: Cytotoxicity against human HeLaS3 cells by MTT assay; how it was run: as §1
# KB = experiment: Cytotoxicity against human KB cells by MTT assay; how it was run: as §1
# HepG2 = experiment: Cytotoxicity against human HepG2 cells by MTT assay; how it was run: as §1
SMILES,IC50 (HT-29),IC50 (MCF7),IC50 (HeLa S3),IC50 (KB),IC50 (HepG2)
CC(C)=CCCC1(C)Oc2ccc3c(c2CC1O)O[C@H](c1ccc(O)cc1)CC3=O (stereo not given in full),> 10 µM,> 10 µM,> 10 µM,> 10 µM,> 10 µM
C=C(C)/C=C/CC1(C)CCc2c(ccc3c2O[C@H](c2ccc(O)cc2)CC3=O)O1 (stereo not given in full),> 10 µM,> 10 µM,> 10 µM,> 10 µM,> 10 µM
C=C(C)C(O)CC/C(C)=C/Cc1c(O)ccc2c1O[C@H](c1ccc(O)cc1)CC2=O (stereo not given in full),> 10 µM,> 10 µM,> 10 µM,> 10 µM,> 10 µM
C/C(=C\Cc1c(O)ccc2c1O[C@H](c1ccc(O)cc1)CC2=O)C/C=C/C(C)(C)O,> 10 µM,> 10 µM,> 10 µM,> 10 µM,> 10 µM
C=C(C)C(O)CCC1(C)CCc2c(ccc3c2O[C@H](c2ccc(O)cc2)CC3=O)O1 (stereo not given in full),> 10 µM,> 10 µM,> 10 µM,> 10 µM,> 10 µM
CC1=CCC(O)C(C)(C)C1Cc1c(O)ccc2c1O[C@H](c1ccc(O)cc1)CC2=O (stereo not given in full),> 10 µM,> 10 µM,> 10 µM,> 10 µM,> 10 µM
COC(C)(C)/C=C/CC1(C)CCc2c(ccc3c2O[C@H](c2ccc(O)cc2)CC3=O)O1 (stereo not given in full),> 10 µM,> 10 µM,8.6 µM,> 10 µM,> 10 µM
CC(C)=CCC/C(C)=C/Cc1c(O)ccc2c1O[C@H](c1ccc(O)cc1)CC2=O,> 10 µM,> 10 µM,> 10 µM,> 10 µM,> 10 µM
CC(C)=CCCC1(C)CCc2c(ccc3c2O[C@H](c2ccc(O)cc2)CC3=O)O1 (stereo not given in full),> 10 µM,9.9 µM,8.1 µM,9.9 µM,> 10 µM
CC(C)=CCCC(C)(O)C1Cc2c(ccc3c2O[C@H](c2ccc(O)cc2)CC3=O)O1 (stereo not given in full),> 10 µM,> 10 µM,> 10 µM,> 10 µM,> 10 µM
COC(C)(C)/C=C/C/C(C)=C/Cc1c(O)ccc2c1O[C@H](c1ccc(O)cc1)CC2=O,> 10 µM,> 10 µM,> 10 µM,> 10 µM,> 10 µM
CC1(CCC(O)C(C)(C)O)CCc2c(ccc3c2O[C@H](c2ccc(O)cc2)CC3=O)O1 (stereo not given in full),> 10 µM,> 10 µM,> 10 µM,> 10 µM,> 10 µM
CC(C)=CCCC1(C)CCc2c(cc(O)c3c2O[C@H](c2ccc(O)cc2)CC3=O)O1 (stereo not given in full),> 10 µM,> 10 µM,9.9 µM,> 10 µM,> 10 µM
CC(C)(O)/C=C/CC1(C)CCc2c(ccc3c2O[C@H](c2ccc(O)cc2)CC3=O)O1 (stereo not given in full),> 10 µM,> 10 µM,6.6 µM,> 10 µM,> 10 µM
C=C(CCC=C(C)C)C(O)Cc1c(O)ccc2c1O[C@H](c1ccc(O)cc1)CC2=O (stereo not given in full),> 10 µM,> 10 µM,> 10 µM,> 10 µM,> 10 µM
CC1(CCC2OC2(C)C)CCc2c(ccc3c2O[C@H](c2ccc(O)cc2)CC3=O)O1 (stereo not given in full),> 10 µM,> 10 µM,8.3 µM,> 10 µM,> 10 µM
COC(C=C(C)C)C/C(C)=C/Cc1c(O)ccc2c1O[C@H](c1ccc(O)cc1)CC2=O (stereo not given in full),> 10 µM,> 10 µM,> 10 µM,> 10 µM,> 10 µM
COc1cccc2c1C(=O)c1c(O)c3c(c(O)c1C2=O)C[C@@](O)(C(=O)CO)C[C@@H]3O[C@H]1C[C@H](N)[C@H](O)[C@H](C)O1 [DOXORUBICIN],0.34 µM,0.61 µM,0.03 µM,0.13 µM,1.07 µM
